What all share (type): functional, cell-based
For one assay, the system named is MCF7. As to the kind of experiment: Antiproliferative activity against human MCF7 cells after 3 days by MTT assay. Particulars: MCF7, 72 h. The procedure, abridged: (§1)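 Stock cells grown to confluence in DMEM with 10% inactivated FBS, penicillin, streptomycin and amphotericin B at 37 °C, 5% CO₂, then detached with trypsin-EDTA-glucose. About 10,000 cells per well were seeded; after 24 h, drug was added at five dose levels for 72 h. MTT was added for 3 h, formazan dissolved in propanol and read at 540 nm. IC50 was taken from dose-response curves, triplicate, mean ± SEM.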
A general note: Formazan colour is commonly taken as a measure of viable cells.

Another assay concerns HeLa. As to the kind of experiment: Antiproliferative activity against human HeLa cells after 3 days by MTT assay. To be noted: 72 h. An outline of the steps:
as §1

A further assay concerns A549. As to the kind of experiment: Antiproliferative activity against human A549 cells after 3 days by MTT assay. To be noted: A549, 72 h. An outline of the steps:
as §1

Drawing on ChEMBL document CHEMBL3259535, “Synthesis, cytotoxic study and docking based multidrug resistance modulator potential analysis of 2-(9-oxoacridin-10(9H)-yl)-N-phenyl acetamides” (Eur J Med Chem, 2014), this text covers IC50 for 15 compounds.

The term IC50 denotes the midpoint of a concentration-inhibition curve.

For `O=C(Cn1c2ccccc2c(=O)c2ccccc21)Nc1ccc(C(=O)O)cc1`, the IC50 in the assay on MCF7 came out at 7.12 µM; with HeLa, 10.7 µM; with A549 it was 8.8 µM.

Consider `O=C(Cn1c2ccccc2c(=O)c2ccccc21)Nc1ccc(O)cc1`, for which the concentration for half-maximal inhibition (IC50) came to 15.6 µM in the assay with MCF7, 22 µM with HeLa and 17.4 µM in the assay with A549.

For the compound `O=C(Cn1c2ccccc2c(=O)c2ccccc21)Nc1cccc(C(F)(F)F)c1`, the results for the IC50 in the assay with MCF7, with HeLa and in the assay with A549 were 35.1 µM, 34.9 µM and 38.2 µM, respectively.

For the compound `COc1ccc(NC(=O)Cn2c3ccccc3c(=O)c3ccccc32)cc1`, the IC50 worked out at 15 µM with MCF7, 19.6 µM in the assay with HeLa and 16.7 µM in the assay with A549.

Take `O=C(Cn1c2ccccc2c(=O)c2ccccc21)Nc1ccccc1F`: the IC50 with MCF7 amounted to 29.2 µM; with HeLa, 25.4 µM; with A549 it was 23.3 µM.

`O=C(Cn1c2ccccc2c(=O)c2ccccc21)Nc1ccc(Br)cc1`: the IC50 in the assay with MCF7 was determined as 33 µM; in the assay on HeLa, 32.2 µM; in the assay with A549, 35.1 µM.

`O=C(Cn1c2ccccc2c(=O)c2ccccc21)Nc1ccc([N+](=O)[O-])cc1`: the half-maximal inhibitory concentration (IC50) in the assay with MCF7 was 14 µM; in the assay on HeLa it was 17.2 µM; with A549, 19.7 µM.

With `Cc1ccc(NC(=O)Cn2c3ccccc3c(=O)c3ccccc32)cc1`, the values for the IC50 in the assay on MCF7, in the assay with HeLa and in the assay on A549 were 20.1 µM, 21.9 µM and 20.2 µM, respectively.

Take `O=C(Cn1c2ccccc2c(=O)c2ccccc21)Nc1ccccc1[N+](=O)[O-]`: the IC50 in the assay on MCF7 was found to be 12.6 µM; in the assay with HeLa it was 13.2 µM; with A549, 11.8 µM.

`O=C(Cn1c2ccccc2c(=O)c2ccccc21)Nc1ccc(Cl)cc1`: the figures for the half-inhibitory concentration (IC50) in the assay on MCF7, with HeLa and in the assay with A549 were 31.2 µM, 32.3 µM and 34.9 µM, respectively.

For the compound `O=C(Cn1c2ccccc2c(=O)c2ccccc21)Nc1ccccc1C(=O)O`, the values for the IC50 with MCF7, in the assay on HeLa and with A549 were 6.07 µM, 8.8 µM and 7.39 µM, respectively.

As to `O=C(Cn1c2ccccc2c(=O)c2ccccc21)Nc1cccc(Cl)c1`, the IC50 in the assay on MCF7 was determined as 30.1 µM; in the assay on HeLa, 29.1 µM; with A549, 33.3 µM.

Turning to `O=C(Cn1c2ccccc2c(=O)c2ccccc21)Nc1ccc(F)cc1`, the results for the IC50 in the assay on MCF7, in the assay with HeLa and in the assay with A549 were 27.5 µM, 26.6 µM and 24.5 µM, respectively.

Take `O=C(Cn1c2ccccc2c(=O)c2ccccc21)Nc1ccc(C(F)(F)F)cc1`: the figures for the IC50 in the assay with MCF7, in the assay with HeLa and with A549 were 26.4 µM, 23.2 µM and 20.5 µM, respectively.

Regarding `O=C(Cn1c2ccccc2c(=O)c2ccccc21)Nc1ccccc1`, the results for the IC50 with MCF7, in the assay on HeLa and with A549 were 39.7 µM, 43.8 µM and 41.4 µM, respectively.
